Series [1] has as its target T1, Diacylglycerol O-acyltransferase 1 (Homo sapiens, UniProt O75907).
T1 sequence (O75907 whole entry): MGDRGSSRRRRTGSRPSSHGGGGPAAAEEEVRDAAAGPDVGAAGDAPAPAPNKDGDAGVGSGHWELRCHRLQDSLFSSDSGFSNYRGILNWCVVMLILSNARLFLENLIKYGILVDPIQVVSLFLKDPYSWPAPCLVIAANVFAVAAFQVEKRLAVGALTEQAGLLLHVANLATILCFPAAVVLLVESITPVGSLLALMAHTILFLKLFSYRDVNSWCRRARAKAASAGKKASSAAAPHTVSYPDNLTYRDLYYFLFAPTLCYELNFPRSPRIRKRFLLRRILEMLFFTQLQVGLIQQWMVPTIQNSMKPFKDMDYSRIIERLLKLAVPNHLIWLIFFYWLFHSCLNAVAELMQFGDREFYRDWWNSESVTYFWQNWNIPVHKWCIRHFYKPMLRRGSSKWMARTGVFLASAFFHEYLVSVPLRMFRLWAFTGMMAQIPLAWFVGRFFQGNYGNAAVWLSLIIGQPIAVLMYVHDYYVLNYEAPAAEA
In words: Inhibition of human DGAT1.

Series [2] concerns the target T2, Diacylglycerol O-acyltransferase 1 (Mus musculus, UniProt Q9Z2A7).
T2 sequence (Q9Z2A7 whole entry): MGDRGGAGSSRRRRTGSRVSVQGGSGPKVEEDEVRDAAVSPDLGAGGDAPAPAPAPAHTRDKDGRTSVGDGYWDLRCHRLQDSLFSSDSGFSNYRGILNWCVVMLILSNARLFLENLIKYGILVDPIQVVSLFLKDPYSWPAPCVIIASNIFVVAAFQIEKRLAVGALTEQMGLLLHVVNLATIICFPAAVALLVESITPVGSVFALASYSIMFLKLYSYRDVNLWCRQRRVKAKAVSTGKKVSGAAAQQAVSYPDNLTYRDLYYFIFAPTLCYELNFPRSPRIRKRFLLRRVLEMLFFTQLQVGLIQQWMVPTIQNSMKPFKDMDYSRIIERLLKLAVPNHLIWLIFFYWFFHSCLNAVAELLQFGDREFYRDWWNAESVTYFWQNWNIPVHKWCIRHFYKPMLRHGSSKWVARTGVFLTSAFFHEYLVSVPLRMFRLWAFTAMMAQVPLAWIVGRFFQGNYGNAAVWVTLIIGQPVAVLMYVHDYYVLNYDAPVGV
In words: Inhibition of mouse DGAT1.

In another series the target is Adenosine receptor A2a (Homo sapiens, UniProt P29274). In words: Binding affinity to human A2A receptor. Put shortly: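 Recombinant human A2A receptor was tested in an in-house radioligand competition binding assay. The value is reported as Ki.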
Series [3] relates to Rattus norvegicus. Nature of the series: Inhibition of plasma triglyceride accumulation in Sprague-Dawley rat at 1 mg/kg, po dosed 2 hrs before lipid challenge and measured at 18 hrs by lipid tolerance test. In kind it is functional. The procedure, abridged: (§1)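 Rat lipid tolerance test at oral doses of 1 and 3 mpk. Reduction of lipid excursion was normalized to a reference DGAT1 inhibitor given at 10 mpk, set as 100%. Plasma drug levels were the parent and its cis isomer combined, measured 4 h after oral dosing.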

For series [4], the target named is Voltage-gated inwardly rectifying potassium channel KCNH2 (Homo sapiens, UniProt Q12809). In words: Displacement of radiolabeled MK499 from human ERG. Put shortly: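 hERG off-target activity was measured in a competitive binding assay against radiolabeled MK-499. The value is reported as Ki.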
Series [5] can be described thus: Solubility in PBS buffer at pH 2. In kind it is physicochemical. The procedure, abridged:
(§2)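 High-throughput solubility test in PBS buffer at pH 2 and at pH 7. Free form and salt forms (TFA, formate, ammonium) were tested separately.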

Series [6] in a line: Solubility in PBS buffer at pH 7. The series is classed as physicochemical. The procedure, abridged:
as §2

Series [7] in a line: Plasma concentration in Sprague-Dawley rat at 1 mg/kg, po dosed 2 hrs before lipid challenge and measured at 4 hrs by lipid tolerance test. In kind it is ADME, organism-based. The arrangement: dose 1 mg/kg, route oral. The procedure, abridged: as §1
The test system of series [8] is Salmonella typhimurium. Nature of the series: Induction of mutagenicity in Salmonella typhimurium TA1535 assessed as increase in number of revertants in absence of metabolic activation. In kind it is toxicity, organism-based. As to conditions: salmonella enterica subsp. enterica serovar typhimurium. Put shortly:
(§3)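 Microbial reverse-mutation (Ames) test in strains TA1535, TA98 and TA100, with and without metabolic activation. The concentration range was 30 to 5000 μg/plate. A positive call required a 2-fold or greater increase in revertants relative to the solvent control.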

For series [9], the system named is Salmonella typhimurium. In words: Induction of mutagenicity in Salmonella typhimurium TA98 assessed as increase in number of revertants in presence of metabolic activation. The series is classed as toxicity, organism-based. Conditions: salmonella enterica subsp. enterica serovar typhimurium. Put shortly: as §3
Series [10] in a line: Oral bioavailability in Sprague-Dawley rat at 2 mg/kg. The series is classed as ADME, organism-based. As to conditions: in vivo.
A short description of series [11]: Half life in Sprague-Dawley rat at 1 mg/kg, iv or 2 mg/kg, po. The series is classed as ADME, organism-based. Conditions: in vivo.
In series [12] the test system is Rattus norvegicus. Nature of the series: AUC in Sprague-Dawley rat assessed as cis-4-((1-(5-(5-(trifluoromethyl)-1H-benzo[d]imidazol-2-yl)pyridin-2-yl)piperidin-4-yl)oxy)cyclohexanecarboxylic acid rat at 2 mg/kg, po. The series is classed as ADME, organism-based, Plasma. Set-up: dose 2 mg/kg, route oral. As to conditions: in vivo.
Series [13] in a line: Volume of distribution at steady state in Beagle dog at 1 mg/kg, iv or 4 mg/kg, po. In kind it is ADME, organism-based, Canis lupus familiaris. Conditions: in vivo, read-out: Vdss. Put shortly:
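Beagle dogs were dosed 1 mg/kg iv as a solution in 30% captisol (pH 8) and 4 mg/kg po in methylcellulose. Pharmacokinetic parameters were derived from these dosings.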

Series [14] in a line: Drug level in adipose fat of C57BL/6 mouse at 10 mg/kg, po after 3 hrs. The series is classed as ADME, organism-based, Adipose tissue. The arrangement: dose 10 mg/kg, route oral. Conditions: read-out: Drug uptake. Put shortly: (§4)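 Tissue distribution in C57BL/6 mice. A single oral dose of 10 mg/kg was given as a solution in EtOH/PEG400/water (10:50:40). Parent and its cis isomer were both measured, in μM, in plasma, liver, small intestine, adipose fat and skin at 3 h and 24 h.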

Series [15] is described as follows: Drug level in adipose fat of C57BL/6 mouse at 10 mg/kg, po after 24 hrs. In kind it is ADME, organism-based, Adipose tissue. The arrangement: dose 10 mg/kg, route oral. Conditions: read-out: Drug uptake. Put shortly:
as §4

Series [16] relates to Plasma. In words: Drug level in plasma of C57BL/6 mouse assessed as cis-4-((1-(5-(5-(trifluoromethyl)-1H-benzo[d]imidazol-2-yl)pyridin-2-yl)piperidin-4-yl)oxy)cyclohexanecarboxylic acid level at 10 mg/kg, po after 24 hrs. In kind it is ADME, organism-based. Set-up: dose 10 mg/kg, route oral. Conditions: in vivo. The procedure, abridged:
as §4

For the next series, the system named is Intestine. Nature of the series: Drug level in small intestine of C57BL/6 mouse assessed as cis-4-((1-(5-(5-(trifluoromethyl)-1H-benzo[d]imidazol-2-yl)pyridin-2-yl)piperidin-4-yl)oxy)cyclohexanecarboxylic acid level at 10 mg/kg, po after 24 hrs. The series is classed as ADME, organism-based. The arrangement: dose 10 mg/kg, route oral. As to conditions: in vivo, read-out: Drug uptake. The procedure, abridged:
as §4

A short description of series [17]: Drug level in adipose fat of C57BL/6 mouse assessed as cis-4-((1-(5-(5-(trifluoromethyl)-1H-benzo[d]imidazol-2-yl)pyridin-2-yl)piperidin-4-yl)oxy)cyclohexanecarboxylic acid level at 10 mg/kg, po after 24 hrs. The series is classed as ADME, organism-based, Adipose tissue. The arrangement: dose 10 mg/kg, route oral. Conditions: in vivo, read-out: Drug uptake. Put shortly: as §4

The subject of series [18] is Plasma. In words: Drug level in plasma of C57BL/6 mouse assessed as cis-4-((1-(5-(5-(trifluoromethyl)-1H-benzo[d]imidazol-2-yl)pyridin-2-yl)piperidin-4-yl)oxy)cyclohexanecarboxylic acid level at 10 mg/kg, po after 3 hrs. In kind it is ADME, organism-based. Conditions: in vivo. The arrangement: dose 10 mg/kg, route oral. Put shortly:
as §4

The test system of a further series is Liver. In words: Drug level in liver of C57BL/6 mouse assessed as cis-4-((1-(5-(5-(trifluoromethyl)-1H-benzo[d]imidazol-2-yl)pyridin-2-yl)piperidin-4-yl)oxy)cyclohexanecarboxylic acid level at 10 mg/kg, po after 3 hrs. In kind it is ADME, organism-based. The arrangement: dose 10 mg/kg, route oral. As to conditions: in vivo, read-out: Drug uptake. The procedure, abridged: as §4

1 compound from ChEMBL document CHEMBL3351398, “Discovery of a Potent and Selective DGAT1 Inhibitor with a Piperidinyl-oxy-cyclohexanecarboxylic Acid Moiety” (ACS Med Chem Lett, 2014) can be followed below.

pIC50, pKi: −log10 of the molar value. ≈ marks a conversion by molar mass, not a printed value.

Chain of Voltage-gated inwardly rectifying potassium channel KCNH2 (Q12809 whole entry): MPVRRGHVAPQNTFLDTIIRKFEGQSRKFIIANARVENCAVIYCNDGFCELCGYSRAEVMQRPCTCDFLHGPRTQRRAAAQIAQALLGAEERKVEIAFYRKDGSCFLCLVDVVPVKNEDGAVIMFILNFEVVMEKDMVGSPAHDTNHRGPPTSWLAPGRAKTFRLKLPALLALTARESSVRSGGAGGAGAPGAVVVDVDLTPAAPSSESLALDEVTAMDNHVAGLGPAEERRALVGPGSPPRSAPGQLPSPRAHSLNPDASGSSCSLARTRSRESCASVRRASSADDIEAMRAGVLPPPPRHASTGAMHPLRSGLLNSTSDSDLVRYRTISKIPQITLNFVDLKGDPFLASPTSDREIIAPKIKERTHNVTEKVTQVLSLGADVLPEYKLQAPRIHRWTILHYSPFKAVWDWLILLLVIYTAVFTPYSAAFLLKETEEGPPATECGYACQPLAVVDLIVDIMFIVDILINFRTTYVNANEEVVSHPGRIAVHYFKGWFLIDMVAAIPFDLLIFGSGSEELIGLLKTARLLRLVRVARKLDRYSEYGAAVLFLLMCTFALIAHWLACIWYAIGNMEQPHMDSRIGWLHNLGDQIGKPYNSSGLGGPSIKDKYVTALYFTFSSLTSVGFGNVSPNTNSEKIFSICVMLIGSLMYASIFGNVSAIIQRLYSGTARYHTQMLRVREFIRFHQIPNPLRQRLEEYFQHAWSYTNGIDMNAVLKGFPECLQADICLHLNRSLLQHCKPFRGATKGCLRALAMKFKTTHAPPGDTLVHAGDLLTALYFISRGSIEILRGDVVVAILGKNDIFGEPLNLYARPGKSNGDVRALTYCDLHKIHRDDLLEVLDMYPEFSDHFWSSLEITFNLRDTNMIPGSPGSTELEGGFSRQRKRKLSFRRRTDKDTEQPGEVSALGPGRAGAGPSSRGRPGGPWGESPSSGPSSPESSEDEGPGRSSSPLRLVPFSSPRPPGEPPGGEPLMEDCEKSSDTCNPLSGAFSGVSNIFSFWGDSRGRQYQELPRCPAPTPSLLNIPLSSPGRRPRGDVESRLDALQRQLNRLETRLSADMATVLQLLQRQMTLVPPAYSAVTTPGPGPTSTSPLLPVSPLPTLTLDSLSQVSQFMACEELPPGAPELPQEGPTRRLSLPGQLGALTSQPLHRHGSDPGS
Chain of Adenosine receptor A2a (P29274 whole entry): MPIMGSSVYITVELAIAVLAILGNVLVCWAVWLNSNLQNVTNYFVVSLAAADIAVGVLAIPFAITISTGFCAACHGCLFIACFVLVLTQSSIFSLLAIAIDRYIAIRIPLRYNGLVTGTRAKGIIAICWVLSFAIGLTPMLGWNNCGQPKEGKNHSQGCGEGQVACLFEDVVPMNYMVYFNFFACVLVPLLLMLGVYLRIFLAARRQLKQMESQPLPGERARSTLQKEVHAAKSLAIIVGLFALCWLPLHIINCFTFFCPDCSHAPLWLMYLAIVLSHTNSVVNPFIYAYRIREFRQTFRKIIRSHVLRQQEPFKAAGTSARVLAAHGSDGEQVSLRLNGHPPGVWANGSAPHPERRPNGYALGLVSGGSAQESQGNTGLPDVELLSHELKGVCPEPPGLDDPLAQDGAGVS

The term pIC50 denotes −log10 of the IC50, conventionally taken in molar units. Higher therefore signals a small IC50. The pKi is −log10 of the Ki, conventionally taken in molar units. Read a low pKi as a large Ki. For orientation: inhibition in vivo means the percentage by which the read-out fell short of the control. Lower therefore signals a weak effect. What is called solubility is how much of the substance goes into solution per volume. A lower solubility goes with a poorly soluble substance. One may read the bioavailability as dose-corrected exposure relative to a reference, in per cent. Higher therefore signals good availability. As a reminder, the half-life is the time in which the quantity being followed falls by half. A word on the AUC: it is the area under the concentration-time curve, a measure of exposure. Take `O=C(O)[C@H]1CC[C@H](OC2CCN(c3ccc(-c4nc5cc(C(F)(F)F)ccc5[nH]4)cn3)CC2)CC1`: the pIC50 in series [1] is 8.41; in [2], 7.64. Besides, the negative-log Ki (pKi) was 5.34 at Adenosine receptor A2a and 5.00 in series [4]. In addition, in the series with Rattus norvegicus [3], the inhibition in vivo at 1 mg/kg was 80%. In addition, the solubility in [5] was 167 µM (≈ 81.6 µg/mL); in series [6], 153 µM (≈ 74.7 µg/mL). In series [7], this compound registered a concentration at 4 h of 20 nM. Also, the Activity result in the series with Salmonella typhimurium [8] and in the series on Salmonella typhimurium [9] was “Non-toxic” throughout. Moreover, the bioavailability in [10] turned out to be 8%. The half-life in [11] is 54.6 min. For the same compound, the area under the curve (AUC) in the series on Rattus norvegicus [12] stood at 0.97 µM·h. In addition, the Vd in [13] came out at 4.54 L/kg. In series [14], the concentration at 3 h is 237 nM. For the same compound, in series [15], the concentration at 24 h was less than 10 nM. Further, the concentration in the series on Plasma [16] was less than 10 nM; in the series with Intestine, 76 nM; in series [17] it was less than 10 nM; with Plasma [18], 54 nM; in the series on Liver, 6910 nM.
